DUSP1 inh – blocks human MKP-1 phosphatase activity | recombinant MKP-1, OMFP hydrolysis fluorescence | 0.15% of 65,000 active | inhibition, %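 (compounds tested at a single concentration somewhere between 10 and 100 µM)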 | P28562;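 active = inhibition above about 50%, limit read from the data; inconclusive = inhibition over screen mean plus 3 SD, below that limit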;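 note: 0% = DMSO max control wells and 100% = wells with enzyme stopped by NaOH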
Cdc25B inh – inhibitors of human Cdc25B phosphatase; P30305; recombinant Cdc25B, OMFP fluorescence Ex485/Em525; 0.1% of 65,000 active; inhibition, %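 (compounds tested at 10 µM final in the well)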; in the data active = inhibition above about 50%
Target sequence (P30305 whole entry, looked up): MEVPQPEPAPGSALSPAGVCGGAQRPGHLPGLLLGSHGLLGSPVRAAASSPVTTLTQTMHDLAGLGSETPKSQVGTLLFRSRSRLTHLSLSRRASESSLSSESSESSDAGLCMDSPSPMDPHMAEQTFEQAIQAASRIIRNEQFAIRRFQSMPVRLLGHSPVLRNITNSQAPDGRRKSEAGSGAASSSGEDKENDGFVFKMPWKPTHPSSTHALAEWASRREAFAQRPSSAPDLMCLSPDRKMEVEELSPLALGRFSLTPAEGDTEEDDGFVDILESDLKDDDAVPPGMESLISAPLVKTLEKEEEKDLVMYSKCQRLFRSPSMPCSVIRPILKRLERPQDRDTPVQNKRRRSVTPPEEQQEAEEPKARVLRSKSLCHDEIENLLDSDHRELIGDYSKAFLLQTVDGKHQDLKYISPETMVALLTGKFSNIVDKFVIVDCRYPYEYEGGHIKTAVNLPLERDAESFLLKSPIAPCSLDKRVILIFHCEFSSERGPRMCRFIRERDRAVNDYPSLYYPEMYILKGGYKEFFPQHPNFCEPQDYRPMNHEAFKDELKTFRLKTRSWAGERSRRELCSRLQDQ
Her2 expr inh – lowers expression of human Her2 kinase. AID 645. HER2 level % of control, % at 10 µM. 0.69% of 65,000 active. P04626. SKBR-3 HER2 protein level, AlphaScreen, 18-24 h; hits give low values;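 active = HER2 level under 5% of the carrier-only control; inconclusive = no clear call, values can overlap the other calls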;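 note: 100% = DMSO carrier and 0% = 500 nM PU-H71 HSP90 inhibitor; lower value means stronger loss of Her2 protein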
M1 agonist – activates the M1 muscarinic receptor | B-score at 10 µM | AID 626 | CHO-M1 cells, Fluo-4 calcium fluorescence, agonist mode; hits give high values | 3% of 64,000 active;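 active = fluorescence rise, raw or as B-score row- and column-corrected plate score, outside the 99.7% band of its plate's samples, either direction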
HEK293 NFkB inh – inhibitors of the PMA/ionomycin-induced NF-kB reporter in HEK293 cells; HEK-293 NF-kB luciferase reporter, luminescence; inhibition, % at 3 µM; 0.21% of 62,000 active; AID 465;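 active = inhibition above the mean of all tested compounds plus 3 SD, cut at about 40% in these data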;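 note: 0% = stimulated DMSO wells and 100% = 10 µM reference inhibitor 5653914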
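System – HEK-293 cells with stable firefly luciferase reporter driven by four HIV NF-kB elements · Doses – one dose, 3 µM · Schedule – 1 h compound pre-incubation, 16 h PMA/ionomycin at 37 °C · Technique – luminescence from luciferase substrate reagent · Measure – percent inhibition normalized per plate to DMSO and reference-inhibitor controls · Replicates – tested once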
M1 antag – M1 muscarinic receptor (rat) antagonism. P08482. CHO-M1 cells, Fluo-4 calcium, ACh EC80 antagonist mode; hits give low values. B-score at 10 µM. 3.4% of 64,000 active;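 active = calcium fluorescence response, raw or row-and-column corrected B-score, differing from the plate sample mean either way at a set confidence level, mostly lower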
M1 agonist conf – rat M1 muscarinic agonism, confirmation | shares compounds with M1 agonist | CHO-M1 cells, Fluo-4 calcium fluorescence, agonist mode; actives lie on both sides | fluorescence change (max-min) at 10 µM | 19% of 1,700 active | AID 1488;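 active = fluorescence change differs from the solvent-only DMSO control mean at a set confidence level in both duplicate runs; inconclusive = differs from solvent-only control mean in just one of two runs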;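 note: an EC20 dose of acetylcholine follows compound addition during the same imaging run; raw fluorescence intensity difference in instrument units with no normalization to controls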
M4 ag counter – activates rat M4 receptor in counter-screen for M1 agonists; 9% of 1,700 active; CHO M4/Gqi5 cells, Fluo-4 calcium fluorescence, agonist mode; actives lie on both sides; fluorescence change (max-min) at 10 µM; shares compounds with M1 agonist;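 active = fluorescence change differing from the plate's solvent-only control wells at 99.7% confidence in both duplicates, whether higher or lower; inconclusive = differs from solvent controls in only one of two duplicates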
* = called active by the depositor; ? = inconclusive; . = no result shown. Rows were chosen to be rich in hits. Some 6.8% of all compounds tested hit in one or more screens of this group.

SMILES	DUSP1 inh	Cdc25B inh	Her2 expr inh	M1 agonist	HEK293 NFkB inh	M1 antag	M1 agonist conf	M4 ag counter
CC(=O)c1c(C)[nH]c(C(=O)OCc2nnc(-c3ccccc3)o2)c1C	8	24	88	2.8*	8	-0.2	?	-70*
Cc1ccc(S(=O)(=O)c2cc3c(=O)n4ccccc4nc3n(Cc3ccco3)c2=N)cc1C	15	13	87	5.9*	14	-0.48	20	11
COc1cc(C2C(C(=O)c3ccco3)=C(O)C(=O)N2CCc2ccccc2)ccc1O (configuration not stated)	12	0	149	89*	21	-1.4	-9.4	-30
Nc1nc(CSc2n[nH]c(-c3ccccc3)n2)nc(Nc2ccccc2)n1	-7	2	93	2.2*	-11	-0.019	-42*	-47
N=c1c(C(=O)NCc2ccccc2)cc2c(=O)n3ccccc3nc2n1CCCN1CCOCC1	-13	-5	120	0.095	6	-1.6	.	.
Cc1oc(-c2ccc(Cl)cc2)nc1CN1CCCC(C(=O)N2CCN(C(=O)c3ccco3)CC2)C1 (configuration not stated)	15	-3	73	4*	38	-1.6	-7.5	-44
COc1ccc2cc3cc(C(=O)NCc4ccc5c(c4)OCO5)oc3nc2c1	11	31	125	2.1*	18	-0.51	?	-46
Cc1cc(C)nc(SCC(=O)N2CCC(C(N)=O)CC2)n1	-6	2	109	2.7*	21	0.77	?	-44
Cc1ccccc1-n1ncc2c(SCC(=O)NCc3cccs3)ncnc21	-10	0	58	-0.014	10	-0.38	.	.
c1cn2cc(-c3ccc4c(c3)OCO4)nc2s1	5	0	110	0.44	-27	0.15	.	.
COC(=O)COC(=O)c1ccc(Oc2nc(OC)nc(N(C)C)n2)cc1	2	-3	114	-0.73	-3	-0.0064	.	.
O=C(CNC(=O)c1ccco1)OC(C(=O)c1ccccc1)c1ccccc1 (configuration not stated)	21	1	87	6.7*	16	0.023	-9.8	?
c1ccc2c(c1)oc1c(N3CCOCC3)ncnc12	-16	-7	100	-1.5	4	0.6	.	.
Cn1c(=O)[nH]c(=O)c2c1nc(CN1CCN(Cc3ccccc3)CC1)n2CC(N)=O	7	-22	95	-0.23	2	-0.99	.	.
CCOC(=O)c1cccc(NC(=O)CNC(=O)C2CCCCC2)c1	2	4	104	-0.26	-2	-0.3	.	.
O=C(OCC(=O)N1CCN(C(=O)COC(=O)c2ccncc2)CC1)c1ccncc1	4	-8	98	-1.5	7	-1.1	.	.
Cc1cc(C(=O)CSc2nc3ccccc3c(=O)n2C)c(C)n1Cc1ccc2c(c1)OCO2	27	-12	99	5.7*	30	-0.28	-19	-1.2
CCCCn1c(CN2CCN(c3cccc(Cl)c3)CC2)nc2c1c(=O)n(C)c(=O)n2C	25	2	79	0.019	0	-0.44	.	.
Cc1ccc(/C(C#N)=C\c2cn(C)c3ccccc23)cc1	-8	0	60	-2.7*	13	-0.4	-11	-28
COc1ccc(CCNc2oc(Cc3cccc4ccccc34)nc2C#N)cc1OC	0	-2	241	-0.0028	-6	0.29	.	.
Cc1ccc(CCNC(=O)CCNS(=O)(=O)c2ccc3c(c2)c(=O)n(C)c(=O)n3C)cc1	-2	1	120	0.45	12	-0.57	.	.
